Test results published in ChEMBL document CHEMBL1125331, “6-Hydroxy-3-n-propyl-2,3,4,5-tetrahydro-1H-3-benzazepine and analogs: new centrally acting 5-HT1A receptor agonists” (J Med Chem, 1992).

How the values were obtained:
[1] = target: T1, 5-hydroxytryptamine receptor 1A (Rattus norvegicus, UniProt P19327); test: Inhibitory activity against 5-hydroxytryptamine 1A receptor in rats, using [3H]8-OH-DPAT as radioligand
T1 sequence (P19327 whole entry): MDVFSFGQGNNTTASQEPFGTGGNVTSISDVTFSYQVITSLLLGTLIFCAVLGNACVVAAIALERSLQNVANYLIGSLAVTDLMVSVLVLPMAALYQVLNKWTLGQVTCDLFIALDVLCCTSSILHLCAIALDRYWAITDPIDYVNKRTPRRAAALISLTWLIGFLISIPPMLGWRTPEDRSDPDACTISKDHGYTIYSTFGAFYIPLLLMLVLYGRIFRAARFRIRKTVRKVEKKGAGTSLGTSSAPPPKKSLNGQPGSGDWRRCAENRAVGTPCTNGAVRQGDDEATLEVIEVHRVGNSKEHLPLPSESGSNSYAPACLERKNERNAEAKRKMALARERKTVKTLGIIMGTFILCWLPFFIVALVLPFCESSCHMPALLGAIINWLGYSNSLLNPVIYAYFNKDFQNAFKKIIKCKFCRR
How it was run: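 Rat whole-brain membranes (minus brainstem and cerebellum) in 50 mM Tris pH 8.0 with 120 mM NaCl, 4 mM CaCl2, 4 mM MgCl2 and 10 μM pargyline. Rapid filtration, then scintillation counting. Nonspecific binding defined with 10 μM 5-HT. IC50 by semi-log plot and linear regression.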

[2] = target: D(2) dopamine receptor (Rattus norvegicus, UniProt P61169); test: Inhibitory activity against Dopamine receptor D2 in rats using [3H]spiperone as radioligand
Sequence of D(2) dopamine receptor (P61169 whole entry): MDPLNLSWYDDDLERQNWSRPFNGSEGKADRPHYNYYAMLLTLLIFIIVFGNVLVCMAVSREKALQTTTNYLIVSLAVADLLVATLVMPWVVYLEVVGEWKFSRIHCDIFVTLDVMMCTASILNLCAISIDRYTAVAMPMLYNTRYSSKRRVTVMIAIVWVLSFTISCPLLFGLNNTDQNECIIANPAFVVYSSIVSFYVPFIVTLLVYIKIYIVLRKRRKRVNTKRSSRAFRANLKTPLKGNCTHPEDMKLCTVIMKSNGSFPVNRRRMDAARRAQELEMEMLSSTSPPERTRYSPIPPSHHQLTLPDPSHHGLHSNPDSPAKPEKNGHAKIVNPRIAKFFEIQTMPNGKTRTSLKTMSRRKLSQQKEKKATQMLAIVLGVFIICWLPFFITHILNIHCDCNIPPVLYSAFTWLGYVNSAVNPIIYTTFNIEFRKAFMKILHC
How it was run: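 Rat striatal membranes in 50 mM potassium phosphate buffer pH 7.4 were incubated with 0.5 nM [3H]spiperone for 10 min at 37 °C. Specific binding was defined with 10 μM 6,7-ADTN.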

[3] = tested on: Rattus norvegicus; test: Effect evaluated in vivo on 5-HTP accumulation in limbic system at a dose 3.1 umol/kg (p.o.); assay type: functional
How it was run: (§1)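 Oral dosing in male Sprague-Dawley rats (200–300 g) pretreated with reserpine 5 mg/kg sc 18 h before. After decarboxylase inhibition with NSD 1015, brain 5-HTP or dopa accumulation (HPLC-electrochemical detection) indexed 5-HT synthesis, DA synthesis (limbic) or NE synthesis (hemispheres, mainly cortex).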

[4] = tested on: Rattus norvegicus; test: Effect evaluated in vivo on 5-HTP accumulation in limbic system at a dose 3.1 umol/kg (s.c.); assay type: functional
How it was run: (§2)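 Male Sprague-Dawley rats (200–300 g) were pretreated with reserpine 5 mg/kg sc 18 h before. Test compound was given sc at 5 mL/kg in neutral solution. 5-HT synthesis rate was indexed by […] 5-HTP accumulation after decarboxylase inhibition with NSD 1015, measured by HPLC-electrochemical detection. Dose-response used 4–6 dose levels, n = 4.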

[5] = tested on: Rattus norvegicus; test: Effect evaluated in vivo on 5-HTP accumulation in limbic system at a dose 50 umol/kg (p.o.); assay type: functional; how it was run: as §1
[6] = tested on: Rattus norvegicus; test: Effect evaluated in vivo on 5-HTP accumulation in rats limbic system at a dose 50 umol/kg (s.c.); assay type: functional; how it was run: as §2
[7] = tested on: Rattus norvegicus; test: Effect evaluated in vivo on 5-HTP accumulation in NE-rich hemispheres at a 0.78 dose uM/kg(sc); assay type: functional
How it was run: (§3)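 Male Sprague-Dawley rats (200–300 g) were pretreated with reserpine 5 mg/kg sc 18 h beforehand. Test drug was given at neutral pH, 5 mL/kg. Aromatic amino acid decarboxylase was blocked with NSD 1015. 5-HTP in the dissected brain region was assayed by HPLC with electrochemical detection.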

[8] = tested on: Rattus norvegicus; test: Effect evaluated in vivo on 5-HTP accumulation in NE-rich hemispheres at a 0.80 dose uM/kg(po); assay type: functional; how it was run: as §3
[9] = tested on: Rattus norvegicus; test: Effect evaluated in vivo on 5-HTP accumulation in corpus striatum at a dose 12.5 umol/kg (p.o.); assay type: functional; how it was run: as §3
[10] = tested on: Rattus norvegicus; test: Effect evaluated in vivo on 5-HTP accumulation in corpus striatum at a dose 12.5 umol/kg (s.c.); assay type: functional; how it was run: as §3
[11] = tested on: Rattus norvegicus; test: Effect evaluated in vivo on 5-HTP accumulation in corpus striatum at a dose 3.1 umol/kg (p.o.); assay type: functional; how it was run: as §3
[12] = tested on: Rattus norvegicus; test: Effect evaluated in vivo on 5-HTP accumulation in corpus striatum at a dose 3.1 umol/kg (s.c.); assay type: functional; how it was run: as §3
[13] = tested on: Rattus norvegicus; test: Effect evaluated in vivo on 5-HTP accumulation in corpus striatum at a dose 50 umol/kg (p.o.); assay type: functional; how it was run: as §3
[14] = tested on: Rattus norvegicus; test: Effect evaluated in vivo on 5-HTP accumulation in corpus striatum after perioral administration; assay type: functional; how it was run: as §3
[15] = tested on: Rattus norvegicus; test: Effect evaluated in vivo on 5-HTP accumulation in limbic system after perioral administration; assay type: functional; how it was run: as §3
[16] = tested on: Rattus norvegicus; test: Effect evaluated in vivo on 5-HTP accumulation in limbic system after subcutaneous administration; assay type: functional; conditions: sc; how it was run: as §3
[17] = tested on: Rattus norvegicus; test: Effect evaluated in vivo on 5-HTP accumulation synthesis in NE-rich hemispheres after perioral administration; assay type: functional; how it was run: as §1
[18] = tested on: Rattus norvegicus; test: Effect evaluated in vivo on NE synthesis in NE-rich hemispheres after subcutaneous administration; assay type: functional; conditions: sc
How it was run: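 Rats pretreated with reserpine 5 mg/kg sc 18 h before received test compound sc at 5 mL/kg in neutral solution. After decarboxylase inhibition with NSD 1015, dopa accumulation in hemispheres (mainly cortex) was measured by HPLC-electrochemical detection as an index of NE synthesis. Dose-response used 4–6 dose levels, n = 4.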

[19] = tested on: Rattus norvegicus; test: Effect evaluated in vivo on 5-HTP accumulation in limbic system at a dose 0.78 umol/kg (s.c.); assay type: functional; how it was run: as §3
[20] = tested on: Rattus norvegicus; test: Effect evaluated in vivo on 5-HTP accumulation in limbic system at a dose 0.80 umol/kg (p.o.); assay type: functional; how it was run: as §1
[21] = tested on: Rattus norvegicus; test: Effect evaluated in vivo on 5-HTP accumulation in limbic system at a dose 12.5 umol/kg (p.o.); assay type: functional; how it was run: as §1
[22] = tested on: Rattus norvegicus; test: Effect evaluated in vivo on 5-HTP accumulation in limbic system at a dose 12.5 umol/kg (s.c.); assay type: functional; how it was run: as §2
[23] = tested on: Rattus norvegicus; test: Effect evaluated in vivo on 5-HTP accumulation in NE-rich hemispheres at a 12.5 dose uM/kg(po); assay type: functional; how it was run: as §3
[24] = tested on: Rattus norvegicus; test: Effect evaluated in vivo on 5-HTP accumulation in NE-rich hemispheres at a 12.5 dose uM/kg(sc); assay type: functional; how it was run: as §3
[25] = tested on: Rattus norvegicus; test: Effect evaluated in vivo on 5-HTP accumulation in NE-rich hemispheres at a 3.1 dose uM/kg(po); assay type: functional; how it was run: as §3
[26] = tested on: Rattus norvegicus; test: Effect evaluated in vivo on 5-HTP accumulation in NE-rich hemispheres at a 3.1 dose uM/kg(sc); assay type: functional; how it was run: as §3
[27] = tested on: Rattus norvegicus; test: Effect evaluated in vivo on 5-HTP accumulation in NE-rich hemispheres at a 50 dose uM/kg(po); assay type: functional; how it was run: as §3
[28] = tested on: Rattus norvegicus; test: Effect evaluated in vivo on 5-HTP accumulation in NE-rich hemispheres at a 50 dose uM/kg(sc); assay type: functional; how it was run: as §3
[29] = tested on: Rattus norvegicus; test: Effect evaluated in vivo on 5-HTP accumulation in corpus striatum after subcutaneous administration; assay type: functional; conditions: sc; how it was run: as §3
[30] = tested on: Rattus norvegicus; test: Effect evaluated in vivo on 5-HTP accumulation in corpus striatum at a dose 0.78 umol/kg (s.c.); assay type: functional; how it was run: as §3
[31] = tested on: Rattus norvegicus; test: Effect evaluated in vivo on 5-HTP accumulation in corpus striatum at a dose 0.80 umol/kg (p.o.); assay type: functional; how it was run: as §3
[32] = tested on: Rattus norvegicus; test: The compound was tested in vivo for locomotor activity in rats at 50 umol/kg after perioral administration; assay type: functional
How it was run: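 Reserpine-pretreated rats (5 mg/kg sc, 18 h before) received test compound orally. Photocell motility counts were accumulated over 30 min, and gross behaviour, including 5-HT syndrome, was observed.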

[33] = tested on: Rattus norvegicus; test: The compound was tested in vivo for locomotor activity in rats at 50 umol/kg after subcutaneous administration; assay type: functional
How it was run: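 Male Sprague-Dawley rats received reserpine 5 mg/kg sc in the neck 18 h before testing. Test compound was given sc in the neck (n = 4). Rats were placed singly in photocell motility meters immediately after dosing, and counts were accumulated over 30 min (tests 9 a.m.–1 p.m.). Gross behaviour, including 5-HT syndrome, was observed throughout.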

Compound `COc1cccc2c1CCN(CC1CC1)CC2` has an IC50 [1] of 0.12 µM, an IC50 [2] of 7.6 µM and a Control [3] of 70%. It also gave a Control [4] of 67%, a Control [5] of 48% and a Control [6] of 42%. For the same compound, the Control [7] was 95%, the Control [8] was 102% and the Control [9] was 77%. The Control [10] was 60%, the Control [11] was 59% and the Control [12] was 68%. It also gave a Control [13] of 48%, an ED50 [14] of 7 µmol/kg and an ED50 [15] of 5.5 µmol/kg. For the same compound, the ED50 [16] was 1.7 µmol/kg, the ED50 [17] was 6.5 µmol/kg and the ED50 [18] was 4 µmol/kg. For the same compound, the Control [19] was 84%, the Control [20] was 101% and the Control [21] was 83%. For the same compound, the Control [22] was 56%, the Control [23] was 89% and the Control [24] was 85%. The Control [25] was 75%, the Control [26] was 77% and the Control [27] was 50%. It also gave a Control [28] of 43%, an ED50 [29] of 2.5 µmol/kg and a Control [30] of 88%. It also gave a Control [31] of 102%, a Locomotor activity [32] of 31 and a Locomotor activity [33] of 107.
